Results published in ChEMBL document CHEMBL1146364, “High-throughput assay for the identification of Hsp90 inhibitors based on Hsp90-dependent refolding of firefly luciferase” (Bioorg Med Chem, 2007).
pIC50: −log10 of the molar value. Active and inactive are the calls of the source. No cut-off for these calls is given here.

Tests used:
SK-BR-3 [1] = test: Induction of Hsp90-dependent Her2 protein degradation in Skbr3 cells after 24 hrs by ELISA; assay type: functional, cell-based; details: Homo sapiens, SK-BR-3, 24 h
Procedure, shortened: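 SkBr3 cells seeded at 3000/well and attached overnight, then exposed to compounds at varying concentrations for 24 h. Cell number checked under the microscope against DMSO wells. Cells then washed, fixed and permeabilized in −20 °C methanol, and blocked with 5% BSA/PBST. Probed overnight at 4 °C with rabbit anti-Her2 (1:500), then with HRP anti-rabbit IgG (1:1000) for 2 h. Read by chemiluminescence.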

MCF7 [2] = test: Antiproliferative activity against MCF7 cells after 72 hrs; assay type: functional, cell-based; details: Homo sapiens, MCF7, 72 h
Procedure, shortened: (§1)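 Seeded at 2000 cells/well and left to attach overnight at 37 °C, 5% CO2. MCF-7 cells kept in 1:1 DMEM:Ham's F-12 with non-essential amino acids, 2 mM L-glutamine, pen/strep and 10% FBS. SkBr3 cells kept in McCoy's 5A with the same supplements. Compounds added over a range of concentrations in DMSO (1% final). After 72 h, viable cells counted by MTS/PMS. 1% DMSO wells set as 100% proliferation.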

SK-BR-3 [3] = test: Antiproliferative activity against SkBr3 cells after 72 hrs; assay type: functional, cell-based; details: Homo sapiens, SK-BR-3, 72 h; procedure, shortened: as §1
[4] = (§2) Inhibition of Hsp90-dependent luciferase renaturation in rabbit reticulocyte after 30 mins by luciferase refolding assay; design: species or system Oryctolagus cuniculus
Procedure, shortened: (§3)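 Luciferase in stability buffer (0.5 mg/mL) heat-denatured at 41 °C for 10 min. Compound in DMSO (1 μL) mixed with cold mix (Tris pH 7.7, Mg(OAc)2, KCl, ATP, creatine phosphate), creatine phosphokinase and denatured luciferase. Started with rabbit reticulocyte lysate diluted in 20 mM Tris-HCl pH 7.4/75 mM KCl. Ran 30 min at 25 °C, then luciferin/ATP buffer added and light read over 10 s. IC50 taken against DMSO control. Triplicates, at least two experiments.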

Oryctolagus cuniculus = species on record: Oryctolagus cuniculus; test: as §2; procedure, shortened: as §3
MCF7 [5] = test: Induction of Her2 degradation in MCF7 cells; assay type: functional, cell-based; details: Homo sapiens
Procedure, shortened: (§4)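 MCF-7 cells seeded at 1×10^6 per dish and attached overnight. Compound added at varying concentrations for 36 h at 37 °C, 5% CO2. Client protein loss assessed by western blot. Controls: GA 500 nM and DMSO.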

MCF7 [6] = test: Induction of AKT degradation in MCF7 cells; assay type: functional, cell-based; details: Homo sapiens; procedure, shortened: as §4
MCF7 [7] = test: Induction of Raf1 degradation in MCF7 cells; assay type: functional, cell-based; details: Homo sapiens; procedure, shortened: as §4

Structure (SMILES)	pIC50 (SK-BR-3 [1])	pIC50 (MCF7 [2])	pIC50 (SK-BR-3 [3])	pIC50 [4]	Activity (Oryctolagus cuniculus)	Activity (MCF7 [5])	Activity (MCF7 [6])	Activity (MCF7 [7])
Nc1ncc(-c2cccs2)s1	< 4.00	< 4.00	< 4.00	4.26	–	–	–	–
Cc1cc2nn(-c3ccc(Cl)cc3)nc2cc1NC(=O)C(C)C	< 4.00	< 4.00	< 4.00	6.92	–	–	–	–
CCOc1ccccc1NC(=O)CSc1ccccn1	< 4.00	< 4.00	< 4.00	–	inactive	–	–	–
CSc1nnc2c(n1)OC=Nc1ccccc1-2	< 4.00	< 4.00	< 4.00	4.82	–	–	–	–
O=C(CSc1nnnn1-c1ccc(F)cc1F)Nc1ccc2c(c1)OCCO2	< 4.00	< 4.00	< 4.00	5.36	–	–	–	–
C=CCOc1ccccc1/C=C1\C(=O)N(c2cccc(Cl)c2)N=C1C	4.29	4.47	4.41	5.35	–	–	–	–
COc1ccc(/C=C2/SC(=O)NC2=O)cc1OC	< 4.00	< 4.00	< 4.00	3.72	–	–	–	–
Cc1nc(N)sc1-c1csc(Nc2ccccc2)n1	4.21	4.36	4.26	4.82	–	–	–	–
Cc1c(Cc2ccccc2)sc(NC(=O)c2ccc([N+](=O)[O-])cc2)c1C(N)=O	4.19	4.39	4.26	–	inactive	–	–	–
CC1=NN(c2ccc(Cl)cc2)C(=O)C1	< 4.00	< 4.00	< 4.00	5.68	–	–	–	–
N#CC1=C(N)N2C(=C(C#N)C1c1cccs1)Sc1ccccc12 (stereo unspecified)	4.17	< 4.00	4.38	4.89	–	–	–	–
COc1ccccc1CNC(=O)c1ccc(C)cc1	< 4.00	< 4.00	< 4.00	4.66	–	–	–	–

Stronger by pIC50 (SK-BR-3 [1]), values ahead:

pIC50 (SK-BR-3 [1])	pIC50 (MCF7 [2])	pIC50 (SK-BR-3 [3])	pIC50 [4]	Activity (Oryctolagus cuniculus)	Structure (SMILES)	Activity (MCF7 [5])	Activity (MCF7 [6])	Activity (MCF7 [7])
4.96	5.04	4.82	5.17	–	Cc1ccc(Nc2cc(C)c(O)c(C)c2)cc1	–	–	–
4.36	4.03	4.12	4.64	–	CCNC(=O)c1c(N)sc2c1CCCCC2	–	–	–
4.67	< 4.00	4.60	4.82	–	COc1ccc(C(=O)/C=C(\C)Nc2ccccc2O)cc1	–	–	–
5.36	5.52	5.62	4.80	–	CCOC(=O)Oc1ccc2c(c1)C(C)=CC(C)(C)N2	Active	Active	Active
4.48	5.40	4.64	4.44	–	Oc1c(C(Nc2cccc(Cl)c2)c2ccncc2)ccc2cccnc12 (stereo unspecified)	–	–	–
4.90	5.68	4.82	5.72	–	CCOc1ccc(Nc2nc(-c3sc(NC(C)=O)nc3C)cs2)cc1	Active	Active	Active
5.33	4.72	5.11	3.92	–	Oc1ccc(O)c(SCCCCN2CCOCC2)c1	–	–	–
5.05	4.60	5.05	5.15	–	CCc1ccc(O)c(/N=C/c2cccc(C)c2O)c1	–	–	–
